Laboratory results published in ChEMBL document CHEMBL1127369, “Synthesis and structure-activity relationships of peptidyl alpha-keto heterocycles as novel inhibitors of prolyl endopeptidase” (J Med Chem, 1994).

Molecular target: Prolyl endopeptidase (Sus scrofa, UniProt P23687)
Assay: In vitro inhibitory activity against prolyl endopeptidase (PEP)
Summary of the method: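 Pig kidney PEP, partially purified. Substrate Z-Gly-Pro-p-nitroanilide at 0.26 mM in dioxane with 0.2 M phosphate buffer. Inhibitor is added in DMSO over a range of concentrations, then enzyme (0.05 units/mL). Incubation 20 min at 37 °C, with p-nitroaniline read at 405 nm. IC50 (n = 3-6) is estimated from the inhibitor concentration vs activity curve.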

Chain of Prolyl endopeptidase (P23687 whole entry): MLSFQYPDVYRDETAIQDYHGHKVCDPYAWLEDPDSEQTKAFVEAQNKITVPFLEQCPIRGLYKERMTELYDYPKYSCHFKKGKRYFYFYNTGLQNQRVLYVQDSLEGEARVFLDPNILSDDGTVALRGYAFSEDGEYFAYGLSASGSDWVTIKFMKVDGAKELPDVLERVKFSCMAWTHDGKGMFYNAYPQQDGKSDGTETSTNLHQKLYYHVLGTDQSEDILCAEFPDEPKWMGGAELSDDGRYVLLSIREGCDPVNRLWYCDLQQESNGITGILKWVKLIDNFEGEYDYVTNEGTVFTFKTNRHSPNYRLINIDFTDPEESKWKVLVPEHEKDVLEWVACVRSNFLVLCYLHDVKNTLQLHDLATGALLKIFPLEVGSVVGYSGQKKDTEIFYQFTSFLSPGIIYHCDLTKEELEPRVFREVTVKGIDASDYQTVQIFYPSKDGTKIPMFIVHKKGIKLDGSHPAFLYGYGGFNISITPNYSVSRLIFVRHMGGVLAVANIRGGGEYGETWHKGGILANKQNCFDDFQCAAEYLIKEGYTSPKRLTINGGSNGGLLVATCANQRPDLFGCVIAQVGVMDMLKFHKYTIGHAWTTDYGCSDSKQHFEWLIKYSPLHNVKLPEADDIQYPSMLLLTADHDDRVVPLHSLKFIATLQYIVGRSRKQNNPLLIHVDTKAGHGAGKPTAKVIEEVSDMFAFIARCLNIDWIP

SMILES | IC50 [nM]
O=C(c1nc2ccccc2s1)[C@@H]1CCCN1C(=O)[C@@H]1CCCN1C(=O)CCCc1ccccc1 | 4
O=C(c1ccc[nH]1)[C@@H]1CCCN1C(=O)[C@@H]1CCCN1C(=O)CCCc1ccccc1 | 21300
O=C(c1nc2ccccc2s1)[C@@H]1CCCN1C(=O)[C@@H]1CCCN1C(=O)OCc1ccccc1 | 5
O=C(c1nc2ccccc2o1)[C@@H]1CCCN1C(=O)[C@@H]1CCCN1C(=O)CCCc1ccccc1 | 5.6
O=C(c1cccs1)[C@@H]1CCCN1C(=O)[C@@H]1CCCN1C(=O)OCc1ccccc1 | 2020
O=C(C1=NCCS1)[C@@H]1CCCN1C(=O)[C@@H]1CCCN1C(=O)CCCc1ccccc1 | 3.8
O=C(c1nc2ncccc2o1)[C@@H]1CCCN1C(=O)[C@@H]1CCCN1C(=O)CCCc1ccccc1 | 5.5
CCOC(=O)C(=O)C1CCCN1C(=O)[C@@H]1CCCN1C(=O)CCCc1ccccc1 (some centres not stated) | 10.3
O=C(c1nccs1)C1CCCN1C(=O)C1CCCN1C(=O)OCc1ccccc1 (configuration not stated) | 8.5

More lines, now with the values ahead:

IC50 [nM] | SMILES
1090 | O=C(c1cncs1)[C@@H]1CCCN1C(=O)[C@@H]1CCCN1C(=O)CCCc1ccccc1
9 | O=C(c1ncc[nH]1)[C@@H]1CCCN1C(=O)[C@@H]1CCCN1C(=O)CCCc1ccccc1
2290 | O=C(c1cccnc1)[C@@H]1CCCN1C(=O)[C@@H]1CCCN1C(=O)CCCc1ccccc1
6.9 | O=C(c1ccccn1)[C@@H]1CCCN1C(=O)[C@@H]1CCCN1C(=O)CCCc1ccccc1
6.2 | O=C(c1cscn1)[C@@H]1CCCN1C(=O)[C@@H]1CCCN1C(=O)CCCc1ccccc1
16100 | O=C([C@@H]1CCCN1C(=O)CCCc1ccccc1)N1CCCC1C(O)c1nccs1 (some centres not stated)
1260 | O=C(c1cccs1)[C@@H]1CCCN1C(=O)[C@@H]1CCCN1C(=O)CCCc1ccccc1
61 | O=C(c1cncnc1)[C@@H]1CCCN1C(=O)[C@@H]1CCCN1C(=O)CCCc1ccccc1
